# ChEMBL document CHEMBL1131456, “Synthesis, pharmacological characterization, and quantitative structure-activity relationship analyses of 3,7,9,9-tetraalkylbispidines: derivatives with specific bradycardic activity” (J Med Chem, 1998)
# What was measured:
# Rattus norvegicus [1] = species on record: Rattus norvegicus; experiment: Selectivity quotient (R&T125/HR75)
# Rattus norvegicus [2] = experiment: In vivo activity in anesthetized rat was measured as heart rate which provides information on in vivo bradycardic activity; type: functional
# In short: (§1)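 Male Wistar rats (280–360 g) under urethane (1.25 g/kg ip), intubated and breathing spontaneously. Femoral arterial pressure was recorded with needle-electrode ECG, analysed every 30 s. Compound was given by continuous femoral-vein infusion at 0.1 mL/min, with concentration raised tenfold every 10 min (3 doses). ED75/ED125 is the dose giving a 25% decrease/increase from the predrug value, reported as the geometric mean of individual EDs.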
# Rattus norvegicus [3] = experiment: In vivo activity in anesthetized rat was measured as the diastolic arterial pressure which provides information on the peripheral resistance of the cardiovascular system and selectivity regarding bradycardia; type: functional, Artery
# In short: as §1
# Cavia porcellus [4] = species on record: Cavia porcellus; experiment: In vitro activity in guinea pig atria as the functional refractory period (FRP), which is the shortest interval between a double stimulus causing a double contraction.
# In short: (§2)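 Isolated guinea pig atria in oxygenated buffer at 35 °C. Right atria beat spontaneously; left atria were paced at 2 Hz with 1 ms rectangular pulses and isometric contractions were recorded. Cumulative concentration–response curves were run with up to five concentrations. EC75/EC125 is the concentration giving a 25% decrease/increase from the predrug value, reported as the geometric mean of individual ECs.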
# Rattus norvegicus [5] = species on record: Rattus norvegicus; experiment: Score value indicates desire effect on heart rate; type: functional
# Rattus norvegicus [6] = species on record: Rattus norvegicus; experiment: Total score (SS)
# Cavia porcellus [7] = species on record: Cavia porcellus; experiment: Sum of the scores of decrease of the sinus rate and selectivity versus the decrease in force of contraction; type: functional
# Cavia porcellus [8] = species on record: Cavia porcellus; experiment: Selectivity quotient (F75/SR75); type: functional
# In short: (§3)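 Atrial selectivity quotients were calculated from the guinea pig atrial EC values as F75/SR75 and FRP125/SR75.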
# Rattus norvegicus [9] = species on record: Rattus norvegicus; experiment: Score value indicates selectivity against the undesired effect on diastolic blood pressure; type: functional, Artery
# Cavia porcellus [10] = species on record: Cavia porcellus; experiment: Selectivity quotient (FRP125/SR75); type: functional
# In short: as §3
# Cavia porcellus [11] = species on record: Cavia porcellus; experiment: Score value indicates selectivity versus the decrease in force of contraction; type: functional
# Cavia porcellus [12] = species on record: Cavia porcellus; experiment: In vitro activity in guinea pig atria was measured as rate of spontaneously beating right atrium (SR) which reflects the activity of the sinus node; type: functional; settings: Cardiac atrium
# In short: as §2
# Rattus norvegicus [13] = species on record: Rattus norvegicus; experiment: Selectivity quotient (DAP125/HR75)
# Rattus norvegicus [14] = experiment: In vivo activity in anesthetized rat was measured as the R alpha T-interval of the rat ECG which reflects the time from ventricular excitation to recovery; type: functional, Cardiac ventricle
# In short: as §1
# Rattus norvegicus [15] = species on record: Rattus norvegicus; experiment: Score point for the selectivity versus additional effect R&T interval.; type: functional
# Cavia porcellus [16] = species on record: Cavia porcellus; experiment: In vitro activity in guinea pig atria was measured as the peak force of contraction (F) of a stimulated left atrium; type: functional; settings: Cardiac atrium
# In short: as §2
# Cavia porcellus [17] = species on record: Cavia porcellus; experiment: Score value indicates decrease of the sinus rate; type: functional
# [18] = Partition coefficient (logP); type: physicochemical; settings: octanol/water; read-out: logP
# In short: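 Lipophilicity was measured by reversed-phase HPLC. Mobile phase was methanol/0.005 M phosphate buffer pH 4 (60/40) with 0.1% SDS and 0.1 M NaClO4, at 23.0 ± 0.5 °C, with UV detection at 205 nm.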
# Cavia porcellus [19] = species on record: Cavia porcellus; experiment: Score point for the selectivity versus additional effect FRP.; type: functional
logP [18],SMILES,Selectivity quotient (Rattus norvegicus [1]),ED75 (Rattus norvegicus [2]) [µM/kg],ED125 (Rattus norvegicus [3]) [µM/kg],EC125 (Cavia porcellus [4]) [µM],Score (Rattus norvegicus [5]),total score (SS) (Rattus norvegicus [6]),Score (Cavia porcellus [7]),Selectivity quotient (Cavia porcellus [8]),Score (Rattus norvegicus [9]),Selectivity quotient (Cavia porcellus [10]),Score (Cavia porcellus [11]),EC75 (Cavia porcellus [12]) [µM],Selectivity quotient (Rattus norvegicus [13]),ED125 (Rattus norvegicus [14]) [µM/kg],Score (Rattus norvegicus [15]),EC75 (Cavia porcellus [16]) [µM],Score (Cavia porcellus [17]),Score (Cavia porcellus [19])
5.32,C=CCCN1CC2CN(CC(C)C)CC(C1)C2(CCC)CCC,0.09,3.5,2.4,0.73,6,3,6,52.5,-3,1.66,0,0.44,0.68,0.32,6,23.1,6,3
3.88,CCCCN1CC2CN(CCCC)CC(C1)C2(C)C,0.11,5.3,0.2,1,5,-1,4,35,-6,0.33,0,3,0.04,0.57,5,104,4,4
3.42,C=CCCN1CC2CN(CCCC)CC(C1)C2(C)C,0.12,5.9,2.2,2.08,5,1,5,87.6,-4,1.72,0,1.21,0.37,0.7,5,106,5,3
3.13,C=CCCN1CC2CN(CCC=C)CC(C1)C2(C)C,0.13,7.1,>46,1.87,5,4,5,>177,-1,1.54,0,1.21,>6,0.94,5,> 215,5,3

# Second part, the compound before the results:
SMILES,logP [18],Selectivity quotient (Rattus norvegicus [1]),ED75 (Rattus norvegicus [2]) [µM/kg],ED125 (Rattus norvegicus [3]) [µM/kg],EC125 (Cavia porcellus [4]) [µM],Score (Rattus norvegicus [5]),total score (SS) (Rattus norvegicus [6]),Score (Cavia porcellus [7]),Selectivity quotient (Cavia porcellus [8]),Score (Rattus norvegicus [9]),Selectivity quotient (Cavia porcellus [10]),Score (Cavia porcellus [11]),EC75 (Cavia porcellus [12]) [µM],Selectivity quotient (Rattus norvegicus [13]),ED125 (Rattus norvegicus [14]) [µM/kg],Score (Rattus norvegicus [15]),EC75 (Cavia porcellus [16]) [µM],Score (Cavia porcellus [17]),Score (Cavia porcellus [19])
CCCCC1(CCCC)C2CN(CC3CCCCC3)CC1CN(C(C)C)C2,7.61,0.12,9.3,>66,1.45,4,3,0,1.92,-1,0.76,-5,1.9,>7,1.1,5,3.65,5,3
CCCC1(CCC)C2CN(C(C)C)CC1CN(C(C)C)C2,4.51,0.28,6.4,11,0.8,5,2,4,18.2,-3,0.37,-1,2.18,1.72,1.8,4,39.6,5,4
CCCCN1CC2CN(CCCC)CC(C1)C21CCC1,4.24,0.12,4.7,0.6,0.63,6,1,6,108,-5,1.21,0,0.52,0.13,0.55,5,56.1,6,3
C1CCC(CN2CC3CN(CC4CCCCC4)CC(C2)C32CCCCC2)CC1,7.43,0.6,20,>61,0.62,3,1,-3,0.35,-2,0.08,-6,7.57,>3,12,3,2.65,3,6
CCCCN1CC2CN(CCCC)CC(C1)C2(C)CC (stereo unspecified),4.37,0.13,4.6,0.57,0.54,6,1,-2,0.47,-5,0.17,-6,3.21,0.12,0.61,5,1.52,4,5
